From ChEMBL document CHEMBL3822425, “Isatin Derived Spirocyclic Analogues with α-Methylene-γ-butyrolactone as Anticancer Agents: A Structure-Activity Relationship Study” (J Med Chem, 2016)
The source made the active and inactive calls. No cut-off for these calls is given here.

Legend:
[1] = tested on: A549; assay: Inhibition of TNFalpha-induced IKKbeta-mediated NF-kappaB activity in human A549 cells at 10 uM after 2 hrs followed by TNFalpha addition for 7 hrs by ONE-Glo Luciferase reporter based luminescence assay; format: cell-based
Summary of the method: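 A549 luciferase cells grown 5 passages without TNFα then 2 passages with or without 5 ng/mL TNFα; 50,000 per well overnight; 10 µM compound 2 h; then 20 ng/mL TNFα 7 h; PrestoBlue 10 min (560ex/590em) viability; ONE-Glo 10 min, luminescence 1000 ms.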

[2] = tested on: A2780; assay: Cytotoxicity against human A2780 cells assessed as cell growth inhibition after 3 days by presto blue dye based plate reader method; format: functional; details: A2780, 72 h
Summary of the method: (§1)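 Cells in DMEM high glucose/10% FBS (A2780 in RPMI/10% FBS), 4,000 per well, overnight, then 40 to 0.039 µM or vehicle, 24, 48, 72 h at 37°C, 5% CO2; PrestoBlue 15 min, fluorescence 560ex/590em; growth as 100×[(T−Tz)/(C−Tz)] per NCI algorithm.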

[3] = tested on: HeLa; assay: Cytotoxicity against human HeLa cells expressing GFP assessed as cell growth inhibition after 3 days by presto blue dye based plate reader method; format: functional; details: 72 h; summary of the method: as §1
[4] = Cytotoxicity against human MIAPaCa2 cells assessed as cell growth inhibition after 3 days by presto blue dye based plate reader method; format: functional; details: MIA PaCa-2, 72 h; summary of the method: as §1
[5] = tested on: SW480; assay: Cytotoxicity against human SW480 cells assessed as cell growth inhibition after 3 days by presto blue dye based plate reader method; format: functional; details: SW480, 72 h
[6] = target: T1, serum albumin (Homo sapiens, UniProt P02768); assay: Binding affinity to human serum albumin assessed as half life by MS analysis; format: ADME
[7] = target: T1, serum albumin; assay: Binding affinity to human serum albumin assessed as half life by HPLC analysis; format: ADME
[8] = tested on: A549; assay: Inhibition of TNFalpha-induced IKKbeta-mediated NF-kappaB activity in human A549 cells at 10 uM after 2 hrs followed by TNFalpha addition for 7 hrs by ONE-Glo Luciferase reporter based luminescence assay
[9] = tested on: MDA-MB-231; assay: Cytotoxicity against human MDA-MB-231 cells assessed as cell growth inhibition after 3 days by presto blue dye based plate reader method; format: functional; summary of the method: as §1
[10] = tested on: HeLa; assay: Induction of apoptosis in human HeLa cells assessed as PARP cleavage after 24 to 48 hrs by Western blot analysis; format: functional, cell-based
Summary of the method: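 Cells collected with media and trypsinized pellet combined, lysed in RIPA buffer (pH 8.0), 4-20% SDS-PAGE, Western blot with anti-PARP to detect cleavage; HeLa timepoint 48 h.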

[11] = target: T2, Inhibitor of nuclear factor kappa-B kinase subunit beta (Homo sapiens) (UniProt O14920); assay: Inhibition of IKKbeta in human MDA-MB-231 cells assessed as reduction in IkappaBalpha phosphorylation by Western blot analysis; format: cell-based
T2 sequence (whole entry): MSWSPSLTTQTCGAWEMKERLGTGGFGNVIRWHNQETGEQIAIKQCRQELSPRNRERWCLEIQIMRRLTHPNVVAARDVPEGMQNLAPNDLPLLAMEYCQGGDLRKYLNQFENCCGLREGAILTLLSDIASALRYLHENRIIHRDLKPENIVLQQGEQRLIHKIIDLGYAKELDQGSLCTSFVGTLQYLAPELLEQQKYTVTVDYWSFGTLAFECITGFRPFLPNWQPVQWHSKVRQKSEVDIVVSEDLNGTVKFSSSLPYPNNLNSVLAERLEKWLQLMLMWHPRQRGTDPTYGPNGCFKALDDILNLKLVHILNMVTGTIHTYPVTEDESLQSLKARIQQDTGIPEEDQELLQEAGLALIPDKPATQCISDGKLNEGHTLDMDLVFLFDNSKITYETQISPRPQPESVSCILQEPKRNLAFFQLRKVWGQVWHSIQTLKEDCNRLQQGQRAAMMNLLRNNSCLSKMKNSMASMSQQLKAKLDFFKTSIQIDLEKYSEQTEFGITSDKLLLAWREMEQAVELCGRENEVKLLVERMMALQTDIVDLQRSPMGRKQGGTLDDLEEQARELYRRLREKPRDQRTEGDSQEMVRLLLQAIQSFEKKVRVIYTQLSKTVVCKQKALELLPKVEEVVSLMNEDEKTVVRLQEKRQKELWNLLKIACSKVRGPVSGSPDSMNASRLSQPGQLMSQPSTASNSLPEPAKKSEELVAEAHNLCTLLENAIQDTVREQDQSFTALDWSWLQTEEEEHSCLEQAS
Summary of the method: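 MDA-MB-231 cytoplasmic fractions: swelling 30 min on ice in HEPES/KCl/EDTA/DTT buffer with inhibitors, 1.25% NP-40, centrifuged; lysates on 4-20% gels, PVDF, anti-phospho-IκBα and anti-IκBα, tubulin or GAPDH loading control, ECL detection.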

[12] = target: T2, Inhibitor of nuclear factor kappa-B kinase subunit beta (Homo sapiens); assay: Inhibition of IKKbeta in human MIAPaCa2 cells assessed as reduction in IkappaBalpha phosphorylation at 10 to 20 uM by Western blot analysis; format: cell-based; details: MIA PaCa-2
[13] = tested on: MDA-MB-231; assay: Cytotoxicity against human MDA-MB-231 cells assessed as cell growth inhibition at 0.039 to 40 uM by presto blue dye based plate reader method; format: functional
[14] = tested on: HeLa; assay: Anticlonogenic activity against human HeLa cells assessed as inhibition of colony formation after 2 to 7 days by crystal violet staining; format: functional, cell-based
Summary of the method: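 HeLa cells seeded at 500-1000 per well, grown 24 h, drug-treated 48 h at 37°C (DMSO control), then fresh medium for 7 days; methanol fixed 15 min, 0.1% crystal violet 30 min at room temperature, colonies over 50 cells counted.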

[15] = target: T2, Inhibitor of nuclear factor kappa-B kinase subunit beta (Homo sapiens); assay: Covalent inhibition of IKKbeta (unknown origin) at 10 uM after 1 hr by rhodamine azide dye based SDS-PAGE method
Summary of the method: (§2)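 Purified IKKβ or p65 (250 ng in 200 µL) incubated 1 h with 10 µM alkyne probe; click reaction 1 h with 0.1 mM 5-TAMRA azide, 1 mM TCEP, 1 mM CuSO4, 0.1 mM TBTA; methanol precipitation, pellet in SDS buffer, 4-20% SDS-PAGE, fluorescence gel scanning.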

[16] = species on record: Homo sapiens; assay: Covalent inhibition of C-terminus truncated NF-kappaB p65 L15V/P180S/F309S/A439V/V462M mutant (unknown origin) at 10 uM after 1 hr by rhodamine azide dye based SDS-PAGE method; summary of the method: as §2

T1 sequence (P02768 whole entry): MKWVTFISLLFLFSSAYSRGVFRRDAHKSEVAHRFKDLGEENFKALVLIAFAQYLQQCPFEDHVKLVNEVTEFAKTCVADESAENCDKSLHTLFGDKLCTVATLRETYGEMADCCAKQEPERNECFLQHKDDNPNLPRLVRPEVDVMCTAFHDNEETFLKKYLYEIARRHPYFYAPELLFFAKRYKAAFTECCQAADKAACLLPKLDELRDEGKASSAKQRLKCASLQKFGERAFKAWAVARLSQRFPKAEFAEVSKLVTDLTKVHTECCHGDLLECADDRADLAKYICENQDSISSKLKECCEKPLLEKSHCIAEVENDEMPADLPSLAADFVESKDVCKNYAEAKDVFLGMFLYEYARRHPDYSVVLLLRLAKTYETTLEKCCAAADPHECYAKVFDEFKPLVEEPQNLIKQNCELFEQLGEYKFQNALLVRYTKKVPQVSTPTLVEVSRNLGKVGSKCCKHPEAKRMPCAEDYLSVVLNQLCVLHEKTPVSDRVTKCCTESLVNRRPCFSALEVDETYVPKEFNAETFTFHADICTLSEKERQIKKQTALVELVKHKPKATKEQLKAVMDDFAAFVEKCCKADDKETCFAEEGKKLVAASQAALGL

## C=C1CC(c2ccc3ccccc3c2)OC1=O (stereo not drawn)
[1]
  inhibition: 50%

## C=C1CC(c2cccc(Br)n2)OC1=O (stereo not drawn)
[1]
  inhibition: 50%

## C=C1CC(c2ccc(OCc3ccccc3)cc2)OC1=O (stereo not drawn)
[1]
  inhibition: 25%

## Cc1ccc(C)c2c1NC(=O)C21CC(C)C(=O)O1 (stereo not drawn)
[2]
  EC50: > 100 µM
[3]
  IC50: > 100 µM
[4]
  IC50: > 100 µM
[5]
  IC50: > 100 µM

## C=C1C(=O)O[C@@H]2C3O[C@]3(C)CC/C=C(\C)CC[C@@H]12 (stereo partly drawn)
[6]
  half-life: 37 min
[7]
  half-life: 66 min
[2]
  EC50: 12.9 µM
[3]
  IC50: 5.7 µM
[4]
  IC50: 9.8 µM
[5]
  IC50: 15.3 µM
[8]
  inhibition: > 95%

## C=C1CC(c2cccc3ccccc23)OC1=O (stereo not drawn)
[1]
  inhibition: 50%

## N#Cc1c(C2CCNCC2)cc(-c2c(O)cccc2OCC2CC2)nc1N
[9]
  growth inhibition (GI): Active

## C=C1CC2(OC1=O)C(=O)N(Cc1ccccc1)c1ccccc12 (stereo not drawn)
[2]
  EC50: 2.7 µM

## C=C1CC(c2ccc(OC)cc2)OC1=O (stereo not drawn)
[1]
  inhibition: 25%

## CC1CC2(OC1=O)C(=O)Nc1ccccc12 (stereo not drawn)
[10]
  Activity: inactive
[11]
  inhibition: inactive
[12]
  inhibition: inactive
[9]
  growth inhibition (GI): inactive
[13]
  growth inhibition (GI): inactive
[14]
  inhibition: inactive
[8]
  inhibition: 5%

## C=C1CC2(OC1=O)C(=O)N(C)c1ccccc12 (stereo not drawn)
[2]
  EC50: 3.9 µM

## C=C1CC(c2ccc(C3CC(=C)C(=O)O3)cc2)OC1=O (stereo not drawn)
[1]
  inhibition: Active

## C=C1CC(c2cccc(OC)c2)OC1=O (stereo not drawn)
[1]
  inhibition: 25%

## C=C1CC(c2cccc(C(F)(F)F)c2)OC1=O (stereo not drawn)
[1]
  inhibition: 25%

## C#CCCN1C(=O)C2(CC(=C)C(=O)O2)c2ccccc21 (stereo not drawn)
[1]
  inhibition: 75%
[15]
  inhibition: Active
[16]
  inhibition: Active
[2]
  EC50: 5.5 µM

## C=C1CC(c2ccc(OC)c(OC)c2)OC1=O (stereo not drawn)
[1]
  inhibition: 25%

## C=C(CC1(O)C(=O)Nc2ccccc21)C(=O)OC (stereo not drawn)
[11]
  inhibition: Active
[8]
  inhibition: Active

## C=C1CC(c2ccc(OC)c(OCc3ccccc3)c2)OC1=O (stereo not drawn)
[1]
  inhibition: 25%

## NC(=O)Nc1sc(-c2ccc(F)cc2)cc1C(N)=O
[9]
  growth inhibition (GI): Active

## O=C(Nc1ccc(Br)cc1)Nc1ccc2nc(-c3ccco3)c(-c3ccco3)nc2c1
[9]
  growth inhibition (GI): Active

## C=C1CC2(OC1=O)C(=O)Nc1c([N+](=O)[O-])cc(Br)cc12 (stereo not drawn)
[2]
  EC50: 2 µM

## C=C1CC2(OC1=O)C(=O)Nc1ccc(OC)cc12 (stereo not drawn)
[2]
  EC50: 3.1 µM

## C=C1C(=O)OC2(C(=O)Nc3ccccc32)C1c1ccccc1 (stereo not drawn)
[2]
  EC50: 3.8 µM

## C=C1CC(c2ccnc3ccccc23)OC1=O (stereo not drawn)
[1]
  inhibition: inactive

## C=C1CC(c2c(OCc3ccccc3)ccc3ccccc23)OC1=O (stereo not drawn)
[1]
  inhibition: < 25%

## CCC(=O)N1CCC[C@@H](n2nc(-c3ccc(Oc4ccccc4)cc3)c3c(N)ncnc32)C1
[2]
  EC50: 15.2 µM
[3]
  IC50: 15.1 µM
[4]
  IC50: 8.2 µM
[5]
  IC50: 13.4 µM

## C=C1CC(c2c(OC)ccc3ccccc23)OC1=O (stereo not drawn)
[1]
  inhibition: Active

## C=CC(=O)N1CCC[C@@H](n2nc(-c3ccc(Oc4ccccc4)cc3)c3c(N)ncnc32)C1 [IBRUTINIB]
[2]
  EC50: 20.1 µM
[3]
  IC50: 16.8 µM
[4]
  IC50: 16.6 µM
[5]
  IC50: 25.6 µM

## C/C1=C\CC[C@@]2(C)O[C@H]2[C@H]2OC(=O)C(C)[C@@H]2CC1 (stereo partly drawn)
[2]
  EC50: > 100 µM
[3]
  IC50: 66.1 µM
[4]
  IC50: 84.3 µM
[5]
  IC50: > 100 µM
[8]
  inhibition: 20%

## C=C1CC(c2ccc(F)cc2)OC1=O (stereo not drawn)
[1]
  inhibition: 25%

## C=C1CC(c2ccccc2)OC1=O (stereo not drawn)
[1]
  inhibition: 25%

## C=C1CC(c2ccccn2)OC1=O (stereo not drawn)
[1]
  inhibition: < 25%

## C=C1CC(c2cccc(OCc3ccccc3)c2)OC1=O (stereo not drawn)
[1]
  inhibition: 25%

## C=C1CC2(OC1=O)C(=O)Nc1ccc(I)cc12 (stereo not drawn)
[2]
  EC50: 2.2 µM
